Laboratory results reported in ChEMBL document CHEMBL4265975, “Synthesis, biological evaluation and molecular modeling of a novel series of fused 1,2,3-triazoles as potential anti-coronavirus agents” (Bioorg Med Chem Lett, 2018).
pEC50: −log10 of the molar value.

What was measured:
Human coronavirus 229E = assay: Antiviral activity against Human coronavirus 229E infected in HEL cells assessed as reduction in virus-induced pathogenicity after 3 days by microscopic method; format: functional, organism-based; conditions: 72 h
[1] = Cytotoxicity against HEL cells assessed as alteration in cell morphology after 3 days by microscopic method; format: cell-based; conditions: human
Method in brief: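 HEL cells were seeded at 5 x 10^3 cells/well and exposed to graded compound concentrations, up to 100 μM, in parallel with the antiviral assay. Cell morphology was examined by light microscopy. MCC is the minimum concentration causing a microscopically detectable alteration of normal cell morphology.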

Human alphaherpesvirus 1 [2] = assay: Antiviral activity against Herpes simplex virus 1 KOS infected in human HEL cells assessed as inhibition of virus-induced cytopathic effect after 3 days by microscopic method; format: functional, organism-based; conditions: Human alphaherpesvirus 1, KOS, 72 h
Human alphaherpesvirus 2 = assay: Antiviral activity against Human herpesvirus 2 strain G infected in human HEL cells assessed as inhibition of virus-induced cytopathic effect after 3 days by microscopic method; format: functional, organism-based; conditions: Human alphaherpesvirus 2, strain G, 72 h
Human alphaherpesvirus 1 [3] = assay: Antiviral activity against acyclovir-resistant TK-defecient Herpes simplex virus 1 KOS infected in human HEL cells assessed as inhibition of virus-induced cytopathic effect after 3 days by microscopic method; format: functional, organism-based; conditions: Human alphaherpesvirus 1, KOS, 72 h
Vaccinia virus = assay: Antiviral activity against Vaccinia virus infected in human HEL cells assessed as inhibition of virus-induced cytopathic effect after 3 days by microscopic method; format: functional, organism-based; conditions: Orthopoxvirus vaccinia, 72 h
Human adenovirus 2 = assay: Antiviral activity against Human adenovirus 2 infected in human HEL cells assessed as inhibition of virus-induced cytopathic effect after 3 days by microscopic method; format: functional, organism-based; conditions: Human mastadenovirus C, 72 h
Method in brief: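 HEL cells were infected with adenovirus 2 for 2 h. Residual virus was then removed and the cells were incubated with medium containing graded compound concentrations for 3 days at 37°C. Virus-induced cytopathogenicity was scored microscopically.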

[4] = Selectivity index, ratio of MCC for HEL cells to EC50 for Human coronavirus 229E infected in HEL cells; format: toxicity, cell-based; conditions: read-out: Selectivity Index
Method in brief: (§1)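 SI is MCC divided by EC50. […] MCC was measured in parallel on HEL cells seeded at 5 x 10^3 cells/well, as the lowest concentration causing microscopically visible alteration of cell morphology. The top concentration tested was 100 µM.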

[5] = Selectivity index, ratio of MCC for HEL cells to EC50 for Herpes simplex virus 1 KOS infected in HEL cells; format: toxicity, cell-based; conditions: human, read-out: Selectivity Index; method in brief: as §1
[6] = Selectivity index, ratio of MCC for HEL cells to EC50 for Herpes simplex virus 2 strain G infected in HEL cells; format: toxicity, cell-based; conditions: human, read-out: Selectivity Index; method in brief: as §1
[7] = Selectivity index, ratio of MCC for HEL cells to EC50 for acyclovir-resistant TK-defecient Herpes simplex virus 1 KOS infected in HEL cells; format: toxicity, cell-based; conditions: human, read-out: Selectivity Index; method in brief: as §1
[8] = Selectivity index, ratio of MCC for HEL cells to EC50 for Vaccinia virus infected in HEL cells; format: toxicity, cell-based; conditions: human, read-out: Selectivity Index; method in brief: as §1
[9] = Selectivity index, ratio of MCC for HEL cells to EC50 for Human adenovirus 2 infected in HEL cells; format: toxicity, cell-based; conditions: read-out: Selectivity Index; method in brief: as §1

| SMILES | pEC50 (Human coronavirus 229E) | MCC at 72 h [1] | pEC50 (Human alphaherpesvirus 1 [2]) | pEC50 (Human alphaherpesvirus 2) | pEC50 (Human alphaherpesvirus 1 [3]) | pEC50 (Vaccinia virus) | pEC50 (Human adenovirus 2) | selectivity ratio [4] | selectivity ratio [5] | selectivity ratio [6] | selectivity ratio [7] | selectivity ratio [8] | selectivity ratio [9] |
| --- | --- | --- | --- | --- | --- | --- | --- | --- | --- | --- | --- | --- | --- |
| CCOC(=O)C1(Cc2ccccc2)CN(c2ccccc2)Cc2nnn(Cc3ccc(Cl)c(Cl)c3)c21 (stereo not drawn) | < 4.00 | > 100 µM | < 4.00 | < 4.00 | < 4.00 | < 4.00 | < 4.00 | > 8 | > 8 | > 8 | > 8 | > 8 | > 8 |
| CCOC(=O)C1(Cc2ccccc2)CN(c2ccccc2)Cc2nnn(Cc3cccc(Cl)c3)c21 (stereo not drawn) | < 4.00 | > 100 µM | < 4.00 | < 4.00 | < 4.00 | < 4.00 | < 4.00 | > 8 | > 8 | > 8 | > 8 | > 8 | > 8 |
| CCOC(=O)C1(Cc2ccccc2)CN(c2ccccc2)Cc2nnn(CCCCCO)c21 (stereo not drawn) | < 4.00 | > 100 µM | < 4.00 | < 4.00 | < 4.00 | < 4.00 | < 4.00 | > 8 | > 8 | > 8 | > 8 | > 8 | > 8 |
| CCOC(=O)C1(Cc2ccccc2)CN(c2ccccc2)Cc2nnn(Cc3cccc(F)c3)c21 (stereo not drawn) | < 4.00 | ≥ 100 µM | < 4.00 | < 4.00 | < 4.00 | < 4.00 | < 4.00 | > 8 | > 8 | > 8 | > 8 | > 8 | > 8 |
| CCOC(=O)C1(Cc2ccccc2)CN(c2ccccc2)Cc2nnn(Cc3c(F)cccc3Cl)c21 (stereo not drawn) | < 4.00 | > 100 µM | < 4.00 | < 4.00 | < 4.00 | < 4.00 | < 4.00 | > 8 | > 8 | > 8 | > 8 | > 8 | > 8 |
| CCOC(=O)C1(Cc2ccc(F)cc2)CN(c2ccccc2)Cc2nnn(Cc3cccc(F)c3)c21 (stereo not drawn) | < 4.00 | > 100 µM | < 4.00 | < 4.00 | < 4.00 | < 4.00 | < 4.00 | > 8 | > 8 | > 8 | > 8 | > 8 | > 8 |
| CCOC(=O)C1(Cc2ccc(F)cc2)CN(c2ccccc2)Cc2nnn(Cc3ccc(Cl)c(Cl)c3)c21 (stereo not drawn) | 5.02 | > 100 µM | < 4.00 | < 4.00 | < 4.00 | < 4.00 | < 4.00 | > 8 | > 8 | > 8 | > 8 | > 8 | > 8 |
| CCOC(=O)C1(Cc2ccccc2)CN(c2ccccc2)Cc2nnn(CCc3ccc(OC)cc3)c21 (stereo not drawn) | < 4.00 | ≥ 20 µM | < 4.00 | < 4.00 | < 4.00 | < 4.00 | < 4.00 | > 8 | > 8 | > 8 | > 8 | > 8 | > 8 |
| CCOC(=O)C1(Cc2ccccc2)CN(c2ccccc2)Cc2nnn(Cc3ccccc3Cl)c21 (stereo not drawn) | < 4.00 | > 100 µM | < 4.00 | < 4.00 | < 4.00 | < 4.00 | < 4.00 | > 8 | > 8 | > 8 | > 8 | > 8 | > 8 |
| COc1ccccc1CCn1nnc2c1CCN(c1ccccc1)C2 | < 4.00 | ≥ 100 µM | < 4.00 | < 4.00 | < 4.00 | < 4.00 | < 4.00 | > 8 | > 8 | > 8 | > 8 | > 8 | > 8 |
| CCOC(=O)C1(Cc2ccccc2)CN(c2ccccc2)Cc2nnn(Cc3ccc(Cl)cc3)c21 (stereo not drawn) | < 4.00 | > 100 µM | < 4.00 | < 4.00 | < 4.00 | < 4.00 | < 4.00 | > 8 | > 8 | > 8 | > 8 | > 8 | > 8 |
